The source of these data is ChEMBL document CHEMBL2375348, “Aminopropylindenes derived from Grundmann's ketone as a novel chemotype of oxidosqualene cyclase inhibitors” (Eur J Med Chem, 2013).

Where only a bound is given, the exact number is not on record here.

One assay has as its target Cycloartenol synthase (Arabidopsis thaliana, UniProt P38605). Briefly: Inhibition of Arabidopsis thaliana cycloartenol synthase expressed in Saccharomyces cerevisiae SMY8[pSM60.21] using [14C]-(3S)-2,3-oxidosqualene as substrate. In short, it runs like this:
(§1)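 ERG7-deficient hem1 yeast SMY8 strains were grown aerobically at 30 °C in YPD with hemin and ergosterol, then induced in YPG with hemin (plus ergosterol for A. thaliana). Lyticase/Potter homogenates were incubated with [14C]-(3S)-2,3-oxidosqualene (1000 cpm) at increasing inhibitor levels. Reactions were stopped with KOH/MeOH and saponified at 80 °C for 30 min; extracted conversion was read by TLC radioscan. IC50 came from nonlinear regression; two experiments, each in duplicate.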

A short description of assay [1]: Inhibition of Trypanosoma cruzi lanosterol synthase expressed in Saccharomyces cerevisiae SMY8[pBJ1.21] using [14C]-(3S)-2,3-oxidosqualene as substrate. In short, it runs like this: as §1
For assay [2], the target named is T1, Lanosterol synthase (Homo sapiens, UniProt P48449).
T1 sequence (P48449 whole entry): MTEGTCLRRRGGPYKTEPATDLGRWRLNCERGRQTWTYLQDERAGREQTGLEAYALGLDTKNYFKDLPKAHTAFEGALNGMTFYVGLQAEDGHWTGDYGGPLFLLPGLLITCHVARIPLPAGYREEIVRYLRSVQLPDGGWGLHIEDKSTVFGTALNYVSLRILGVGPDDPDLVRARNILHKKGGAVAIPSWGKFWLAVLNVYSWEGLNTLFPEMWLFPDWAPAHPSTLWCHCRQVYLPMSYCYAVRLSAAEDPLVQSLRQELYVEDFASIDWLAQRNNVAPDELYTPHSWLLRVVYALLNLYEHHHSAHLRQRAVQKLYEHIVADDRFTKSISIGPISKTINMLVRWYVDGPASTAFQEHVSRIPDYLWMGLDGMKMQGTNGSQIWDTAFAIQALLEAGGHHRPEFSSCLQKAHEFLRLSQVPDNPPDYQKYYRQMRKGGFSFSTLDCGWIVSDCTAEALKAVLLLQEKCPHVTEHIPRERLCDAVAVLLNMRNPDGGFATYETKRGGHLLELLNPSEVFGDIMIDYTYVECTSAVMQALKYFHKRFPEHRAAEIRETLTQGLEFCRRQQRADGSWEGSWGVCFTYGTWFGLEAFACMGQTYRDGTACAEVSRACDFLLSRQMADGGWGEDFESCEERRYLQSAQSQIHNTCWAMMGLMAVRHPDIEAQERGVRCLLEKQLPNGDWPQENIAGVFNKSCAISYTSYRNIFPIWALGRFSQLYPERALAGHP
Briefly: Inhibition of human lanosterol synthase expressed in Saccharomyces cerevisiae SMY8[pSOB1.1] using [14C]-(3S)-2,3-oxidosqualene as substrate.

Assay [3] has as its system HL-60. Put plainly: Cytotoxicity against human HL60 cells after 24 hrs by MTT assay. It counts as cell-based. As to conditions: HL-60, 24 h.
For assay [4], the target named is T2, Lanosterol synthase (Pneumocystis carinii, UniProt Q96WJ0).
T2 sequence (Q96WJ0 whole entry): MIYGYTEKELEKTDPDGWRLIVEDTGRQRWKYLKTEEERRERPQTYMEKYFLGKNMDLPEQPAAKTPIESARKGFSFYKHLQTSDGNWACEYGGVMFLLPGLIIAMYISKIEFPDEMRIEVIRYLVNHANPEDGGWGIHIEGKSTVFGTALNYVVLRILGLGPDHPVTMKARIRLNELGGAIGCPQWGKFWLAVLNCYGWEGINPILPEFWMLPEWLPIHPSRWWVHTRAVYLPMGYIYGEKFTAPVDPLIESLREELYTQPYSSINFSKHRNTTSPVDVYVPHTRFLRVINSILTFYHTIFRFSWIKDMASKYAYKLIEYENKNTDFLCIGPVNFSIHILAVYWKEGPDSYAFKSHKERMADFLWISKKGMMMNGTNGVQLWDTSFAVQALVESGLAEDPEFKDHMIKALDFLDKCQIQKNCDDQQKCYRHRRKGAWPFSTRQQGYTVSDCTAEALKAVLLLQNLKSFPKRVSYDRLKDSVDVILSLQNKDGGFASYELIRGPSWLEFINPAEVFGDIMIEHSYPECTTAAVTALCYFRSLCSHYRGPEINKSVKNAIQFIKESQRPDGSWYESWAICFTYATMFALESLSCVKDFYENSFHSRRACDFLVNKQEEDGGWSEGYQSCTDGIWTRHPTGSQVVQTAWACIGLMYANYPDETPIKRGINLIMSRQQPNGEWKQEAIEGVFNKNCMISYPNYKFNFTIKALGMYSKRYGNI
Briefly: Inhibition of Pneumocystis carinii lanosterol synthase expressed in Saccharomyces cerevisiae SMY8[pBJ4.21] using [14C]-(3S)-2,3-oxidosqualene as substrate. In short, it runs like this:
as §1

Assay [5] relates to HL-60. Put plainly: Inhibition of cholesterol biosynthesis in human HL60 cells at 1 uM. It counts as functional. In short, it runs like this: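 HL-60 cells were incubated with 2-13C-acetate and inhibitor at 1 μM, in triplicate. Newly made 13C-labelled cholesterol was separated from pre-existing unlabelled cholesterol by GC-MS. Decrease in cholesterol biosynthesis was expressed against untreated controls.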

In another assay the target is T3, Lanosterol synthase ERG7 (Saccharomyces cerevisiae S288c, UniProt P38604).
T3 sequence (P38604 whole entry): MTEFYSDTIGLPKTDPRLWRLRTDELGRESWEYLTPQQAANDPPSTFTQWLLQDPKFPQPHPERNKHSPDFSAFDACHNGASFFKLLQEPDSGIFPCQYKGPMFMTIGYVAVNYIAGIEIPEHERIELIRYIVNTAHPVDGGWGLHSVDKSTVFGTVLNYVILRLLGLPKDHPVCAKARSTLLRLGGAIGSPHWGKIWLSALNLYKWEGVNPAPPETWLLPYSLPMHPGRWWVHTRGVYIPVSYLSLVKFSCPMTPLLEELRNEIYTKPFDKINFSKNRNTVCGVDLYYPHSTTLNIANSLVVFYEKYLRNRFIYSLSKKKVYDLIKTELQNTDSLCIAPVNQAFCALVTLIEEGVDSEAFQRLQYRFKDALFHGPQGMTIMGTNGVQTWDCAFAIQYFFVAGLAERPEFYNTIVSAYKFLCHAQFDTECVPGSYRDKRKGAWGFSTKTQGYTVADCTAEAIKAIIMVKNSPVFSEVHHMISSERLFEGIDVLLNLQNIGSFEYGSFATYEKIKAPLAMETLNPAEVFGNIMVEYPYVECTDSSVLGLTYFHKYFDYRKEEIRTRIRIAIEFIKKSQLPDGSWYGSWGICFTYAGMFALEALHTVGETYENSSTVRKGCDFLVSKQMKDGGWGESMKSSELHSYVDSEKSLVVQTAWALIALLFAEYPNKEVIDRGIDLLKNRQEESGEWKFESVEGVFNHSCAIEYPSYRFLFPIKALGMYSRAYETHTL
Briefly: Inhibition of wild type yeast lanosterol synthase expressed in Saccharomyces cerevisiae SMY8[pSM61.21] using [14C]-(3S)-2,3-oxidosqualene as substrate. In short, it runs like this:
as §1

Sequence of Cycloartenol synthase (P38605 whole entry): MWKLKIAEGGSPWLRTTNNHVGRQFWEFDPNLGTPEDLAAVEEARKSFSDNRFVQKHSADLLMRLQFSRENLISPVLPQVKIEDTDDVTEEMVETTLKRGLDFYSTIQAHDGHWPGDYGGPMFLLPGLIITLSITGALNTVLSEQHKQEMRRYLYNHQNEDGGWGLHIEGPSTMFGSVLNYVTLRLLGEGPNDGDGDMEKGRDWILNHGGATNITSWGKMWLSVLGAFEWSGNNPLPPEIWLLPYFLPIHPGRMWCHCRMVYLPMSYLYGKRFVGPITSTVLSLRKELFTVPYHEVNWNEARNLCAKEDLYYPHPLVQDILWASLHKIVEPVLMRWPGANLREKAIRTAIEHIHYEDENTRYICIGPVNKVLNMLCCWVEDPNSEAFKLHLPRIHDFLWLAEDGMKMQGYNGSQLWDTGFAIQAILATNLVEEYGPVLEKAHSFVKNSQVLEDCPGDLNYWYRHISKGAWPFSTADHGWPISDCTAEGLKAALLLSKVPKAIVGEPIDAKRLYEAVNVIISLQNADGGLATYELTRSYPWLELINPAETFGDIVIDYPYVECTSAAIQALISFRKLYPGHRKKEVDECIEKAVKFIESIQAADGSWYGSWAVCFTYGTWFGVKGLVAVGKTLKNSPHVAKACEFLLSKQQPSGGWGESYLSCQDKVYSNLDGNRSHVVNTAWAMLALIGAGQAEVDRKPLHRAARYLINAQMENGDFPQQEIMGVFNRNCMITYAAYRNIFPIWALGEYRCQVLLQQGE

With `C=CCN(C)CCCC1=C2CC[C@H]([C@H](C)CCCC(C)C)[C@@]2(C)CCC1`, the IC50 against Cycloartenol synthase is 0.6 µM; in assay [1], 0.8 µM; on Lanosterol synthase [2], 1 µM; in the assay on HL-60 [3], greater than 100 µM; against Lanosterol synthase [4] it was 0.9 µM; at Lanosterol synthase ERG7, 1.5 µM. In the assay on HL-60 [5], this compound showed an inhibition at 1 µM greater than 90%.

`CC(C)CCC[C@@H](C)[C@H]1CCC2=C(CCCN3CCCCC3)CCC[C@@]21C`: the IC50 is 0.5 µM at Cycloartenol synthase; greater than 20 µM in assay [1]; 11.9 µM at Lanosterol synthase [2]; greater than 100 µM in the assay on HL-60 [3]; 17 µM on Lanosterol synthase [4]; 2.1 µM against Lanosterol synthase ERG7.

Consider `CNCCCC1=C2CC[C@H]([C@H](C)CCCC(C)C)[C@@]2(C)CCC1`, for which the IC50 at Cycloartenol synthase is greater than 20 µM; in assay [1], greater than 20 µM; at Lanosterol synthase [2], greater than 20 µM; in the assay with HL-60 [3], greater than 100 µM; against Lanosterol synthase [4], greater than 20 µM; against Lanosterol synthase ERG7, greater than 20 µM.

In the case of `CC(C)CCC[C@@H](C)[C@H]1CCC2=C(CCC[n+]3ccccc3)CCC[C@@]21C`, the IC50 was 0.2 µM against Cycloartenol synthase; greater than 20 µM in assay [1]; 12.5 µM against Lanosterol synthase [2]; 3.5 µM in the assay on HL-60 [3]; 11 µM on Lanosterol synthase [4]; 4.2 µM against Lanosterol synthase ERG7.

Turning to `CC(C)CCC[C@@H](C)[C@H]1CCC2=C(CCC[N+](C)(C)[O-])CCC[C@@]21C`, the IC50 is 1.3 µM against Cycloartenol synthase; 3 µM in assay [1]; greater than 20 µM at Lanosterol synthase [2]; 20 µM with HL-60 [3]; 15 µM against Lanosterol synthase [4]; 2.5 µM against Lanosterol synthase ERG7.

In the assay on HL-60 [3], `C=CCN(C)CCCCCCOc1ccc(C(=O)c2ccc(Br)cc2)c(F)c1` showed an IC50 of 8 µM. In the assay on HL-60 [5], this compound displayed an inhibition at 1 µM greater than 90%.

Turning to `CC(C)CCC[C@@H](C)[C@H]1CCC2=C(CCCN(C)C)CCC[C@@]21C`, the 50% inhibitory concentration (IC50) at Cycloartenol synthase is 0.3 µM; in assay [1], 0.6 µM; against Lanosterol synthase [2], 4.5 µM; in the assay on HL-60 [3], greater than 100 µM; at Lanosterol synthase [4], 13 µM; at Lanosterol synthase ERG7 it was 1.3 µM. The compound also displayed an inhibition at 1 µM with HL-60 [5] greater than 90%.

As for `CN(C)Cc1ccc(C2CCC(N(C)C(=O)c3ccc(Cl)cc3)CC2)cc1` (configuration not stated), the IC50 in the assay on HL-60 [3] is greater than 50 µM. Moreover, the inhibition at 1 µM with HL-60 [5] is 60%.
